# Data from ChEMBL document CHEMBL4513216, “Probing the Open Global Health Chemical Diversity Library for Multistage-Active Starting Points for Next-Generation Antimalarials” (ACS Infect Dis, 2020).
# Experiment: Toxicity liver stage against HepG2, at 10uM
# Format: cell-based
# Set-up: test concentration 10 uM, cell line HepG2-A16-CD81EGFP
# Conditions: human, HepG2-A16-CD81EGFP cells; read-out: INHIBITION
# Method in brief: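 Uninfected HepG2-A16-CD81EGFP cells, 3 × 10^3 per well, 1536-well, plated on prespotted compound at 10 μM final, parasite-free screening media added to match infected plates; puromycin 10 μM positive, DMSO 0.5% negative; run in parallel with 48 h PbLuc assay at 37 °C, 5% CO2; viability by CellTiter-Glo luminescence, normalized to controls.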
row,Structure (SMILES),cytotoxicity at 10 µM [%]
1,CNC(=O)NCC(CO)Cc1cccc(OC(F)(F)F)c1 (stereo unspecified),-1.28
2,CS(=O)(=O)N1CC[C@H]2OCC[C@@]2(C(=O)NCC2CC2)C1,-98.2
3,COCCc1ncc(CNC2(c3ccc(Cl)cc3)CC2)cn1,-17.3
4,Fc1ccc(-c2noc(C3COCCO3)n2)cc1F (stereo unspecified),-1.21
5,Cc1cc(C(F)F)nn1C(C)C(=O)NCc1ncc[nH]1 (stereo unspecified),5.46
6,CN(Cc1ccco1)Cc1cncc2c1CCN(S(C)(=O)=O)C2,2.11
7,CCN1CC[C@@]2(C(=O)N(C)C)CCN(C(=O)Cc3ccccc3)CC[C@@H]12,4.65
8,Cn1cc(S(=O)(=O)Nc2ccc(Cl)cn2)cc1C(N)=O,-1.7
9,CC(C)=CCN1C[C@@H]2CC[C@H]1CN(C(=O)CSc1ccncc1)C2,-0.591
10,O[C@H]1CCN(CC2CCOC2)[C@H]1Cc1ccncc1 (stereo partly specified),-2.32
11,O=C(Cc1ccc2c(c1)OCCCO2)Nc1nnn[nH]1,-4.66
12,O=C(Cc1ccc2c(c1)CCC2)N1CCN(c2cnccn2)CC1,-2.18
13,COc1ccccc1C1CNCCN1C(C)=O (stereo unspecified),3.6
14,COc1cc(NC(=O)NC2CCCC2)ccc1N1CCOC1=O,-7.09
15,Cc1cc(C(=O)N(C)C)nc(C2(C)CCCN2c2ccnc(C)n2)n1 (stereo unspecified),-7.49
16,Cc1nc(C)c(CC(=O)N2C[C@@H](C(=O)O)[C@H](c3ccccc3C)C2)s1,-120
17,CC(=O)Nc1nc(CN2CCCC2Cn2cncn2)cs1 (stereo unspecified),0.222
18,CC(=O)N1Cc2ccnn2CC(C(=O)NCc2cccnc2)C1 (stereo unspecified),-97
19,CC[C@H]1N(C)CCC[C@]12CCC(=O)N2Cc1ccncc1,7.99
20,O=C(NC1CCCCC1)c1nnc2ccc(N3CCOCC3)cc2n1,5.97
21,COCCn1nc(C(=O)N2CCCC2c2cccc(F)c2)ccc1=O (stereo unspecified),-5.5
22,Cc1nonc1CC(=O)N1CCC2(CCCN(C3CCOCC3)C2=O)C1 (stereo unspecified),-95.3
23,O=C(C1CCC1)N1CCCn2nc(CNc3ncccn3)cc2C1,-123

row,Structure (SMILES),cytotoxicity at 10 µM [%]
1,COc1ccccc1CC(=O)NC1CCCc2cn[nH]c21 (stereo unspecified),17.1
2,COC1COC2(CCN(C(=O)c3cscn3)CC2)C1 (stereo unspecified),6.13
3,CCc1nc(C)sc1CN1CC[C@](O)(CC)[C@H](O)C1,-5.61
4,CC(C)C[C@H](N)C(=O)N1CC2(CCNCC2)c2cc(Cl)ccc21,-8.34
5,CCN(c1ccc(C(=O)N2CCC(C(N)=O)CC2)cc1)S(=O)(=O)CC,11.6
6,CC(C)(NS(C)(=O)=O)c1nc(-c2cccc(Cl)c2)no1,2.31
7,COc1cc(C)nc(N2CCN(C(=O)COCC(F)(F)F)CC2)n1,-9.62
8,COc1cccc2c1OCC(NC(=O)NC1CCN(C3CC3)CC1)C2 (stereo unspecified),-10.7
9,N#Cc1cn(C2CC2)c(=O)n(Cc2cc(-c3cccs3)on2)c1=O,0.38
10,c1cncc(-n2cnnc2CCCN2CCOCC2)c1,1.5
11,COc1ccc(CC(=O)N2CCC(c3nnc4n3CCC4)CC2)cc1F,-1.65
12,Cc1ccc(OCC2CCCN(C(=O)c3csc(CN(C)C)n3)C2)cc1 (stereo unspecified),-3.16
13,CCC(C)N(Cc1ccsc1)C(=O)c1ccc(CO)cc1 (stereo unspecified),4.26
14,CN(CCCn1cnc2c(N)ncnc21)Cc1ccccc1,-4.87
15,CCc1noc(C)c1C(=O)N1CCCC1Cn1cc(C)cn1 (stereo unspecified),-6.46
16,CC(C)Nc1ccc(-c2ccnc3c2ccn3C)nn1,-7.94
17,Cc1cccnc1NC(=O)c1ccc(F)c(S(=O)(=O)NC2CC2)c1,1.77
18,COc1ccc2[nH]nc(CN3CCC(C(=O)N4CCCCC4)CC3)c2c1,-2.03
19,CCN(CC)C(=O)c1cc(C2(C)CCN(C(C)=O)CC2)nc(C)n1,5.27
20,O=C(NS(=O)(=O)c1cc(Cl)sc1Cl)c1cccc2c1OCCO2,5.32
21,Cc1nc(S(=O)(=O)NCCC(=O)NCc2ccc(C#N)cc2)cn1C,5.17
22,COc1ccc(CN(Cc2ccccn2)Cc2cncn2C)cc1,9.65
23,CC(NC(=O)NCC1(c2ccc(F)cc2)CC1)c1nncn1C (stereo unspecified),-4.75

row,Structure (SMILES),cytotoxicity at 10 µM [%]
1,O=C(c1ccc(F)cc1)N1C[C@@H]2COC[C@]2(COc2cccnc2)C1,-100
2,CCOCC1CN(S(C)(=O)=O)Cc2cnn(CC3CCOCC3)c21 (stereo unspecified),-0.851
3,Cc1ccc(C(=O)NCCCNS(C)(=O)=O)cc1-n1cccc1,-10
4,c1cn(CCc2c[nH]cn2)c(-c2cc(CN3CCCC3)cs2)n1,-1.45
5,COCC(=O)N1CCCC1c1nccnc1Nc1nc(C)cs1 (stereo unspecified),-3.36
6,Cc1ccc(C(=O)N2CCc3ncc(Cn4cccn4)n3CC2)o1,2.31
7,CC1(C(=O)Nc2ccc(F)c(-n3cccc3)c2)CCOCC1,-0.0972
8,Cc1ccccc1C(O)CNS(=O)(=O)Cc1cccc(C#N)c1 (stereo unspecified),-5.43
9,COc1ccc([C@@H]2CN(C(=O)c3cscn3)C[C@H]2C(=O)O)cc1,-18.2
10,CCOCCN1CCC(c2cncc(C)n2)CC1,-2.58
11,CCn1ccnc1CN(C)CC1CCCN1c1cccnn1 (stereo unspecified),-0.0722
12,CN(C)c1cc2c(nn1)CCN(C(=O)C1CCc3ccccc31)C2 (stereo unspecified),-12.2
13,O=C(CCc1nnc(-c2ccccc2)o1)N1CCN(CC2CC2)CC1,-13.7
14,CCC(C(=O)N(C)Cc1cc(-c2ccccc2)n[nH]1)n1cccn1 (stereo unspecified),-7.35
15,CNCC(=O)N1CCCC1c1cncc(Oc2ccc(F)cc2)n1 (stereo unspecified),-6.44
16,N#Cc1cn(C2CC2)c(=O)n(CC(O)c2ccc(OC(F)F)cc2)c1=O (stereo unspecified),-2.22
17,CS(=O)(=O)NC[C@H]1OC[C@@H]2CCN(CCc3ccccc3)C[C@@H]21,-4.67
18,CCC(O)CN1CCN(C(=O)c2sccc2OC)CC1 (stereo unspecified),-7.25
19,CC(C)N1CCCC(c2cc(C(F)(F)F)nc3nccn23)C1 (stereo unspecified),-11.1
20,CC(C)(N)C(=O)N1CCCC(c2cncc(Oc3cccnc3)n2)C1 (stereo unspecified),-20.6
21,CCN1CCN(C(=O)c2cnn(-c3ccccc3Cl)c2)CC1,-11.5
22,O=C(NCCCn1ccnc1)N1CCCC1c1cccs1 (stereo unspecified),-8.31
23,c1coc(-c2nc(CN3CCCC(Cn4cncn4)C3)cs2)c1 (stereo unspecified),-12

row,Structure (SMILES),cytotoxicity at 10 µM [%]
1,CC(C)Nc1ncnc2c1CCN(Cc1ccoc1)CC2,5.65
2,COC(=O)c1cccn1C1CCN(S(=O)(=O)c2ccccc2)CC1,-11.1
3,CN1CCC2(CC1)CN(C)C(=O)C[C@@H]2C(F)(F)F,-144
4,Cc1cc2ccccc2n1CCC(=O)N1CCCC(O)(CN(C)C)CC1 (stereo unspecified),-1.88
5,CCc1nc(CN(C)Cc2nnc(-c3cccs3)o2)cs1,6.37
6,Cc1noc(C(C)N2CCN(CC(=O)N3CCOCC3)CC2)n1 (stereo unspecified),-8.41
7,CN(Cc1ccc(Cl)s1)C(=O)c1cccc(OCC(N)=O)c1,-1.61
8,COCC1CCCCN1C(=O)c1cc(-c2cccc(OC)c2)n[nH]1 (stereo unspecified),9.34
9,CC(C)Oc1ncccc1CNC(=O)NC(C)c1cccs1 (stereo unspecified),-2.3
10,CN1CCN(CC2CCN(C(=O)CCC3CCCCC3)CC2)CC1,-3.68
11,CCCc1cc(N2CCCCC2Cn2cc(C)cn2)n2ncnc2n1 (stereo unspecified),-0.554
12,COCCC(=O)Nc1ccnn1-c1ccccc1,-2.55
13,CN(Cc1csc(-c2ccccc2)n1)Cc1ncccc1C(=O)O,6.03
14,Cc1nc(Nc2nncs2)cc(C2CCCN2)n1 (stereo unspecified),-1.03
15,Cc1ocnc1C(=O)N(C)[C@@H]1CCC[C@@H](N2CCCC2)[C@@H]1O,-3.7
16,CS(=O)(=O)CCNC(=O)NCCc1cc2ccccc2o1,2.8
17,O=C(c1cccnc1O)N(Cc1ccsc1)CC1CCCO1 (stereo unspecified),-12.3
18,CCn1c(CN2CCCC2)nnc1C1CCN(Cc2ccccn2)CC1,3.11
19,COc1cc(C(=O)N(CCC#N)Cc2ccccn2)cc(OC)c1C,-15.1
20,O=S(=O)(c1cn[nH]c1)N1C[C@@H](O)[C@H](N2CCc3ccccc3C2)C1,-3.47
21,OC1(CNCc2cnc(N3CCOCC3)nc2)CCCCC1,-2.41
22,CCOc1nnc(CN(C)CC2CCCN2c2cccnn2)s1 (stereo unspecified),-10.7
23,Cc1cc(C)c2ncn(CC(C)(C)CO)c(=O)c2c1,15.4

row,Structure (SMILES),cytotoxicity at 10 µM [%]
1,Cc1cccc(CN2CCS(=O)(=O)[C@@H]3CCN(C(=O)C4CC4)CC[C@@H]32)n1,-3.64
2,CCCN(C)c1ccc(C(=O)NCc2ccnc(C)n2)cc1,6.6
3,O=C(c1ccc(COc2ccccc2Cl)o1)N1N=CCC1(O)C(F)(F)F (stereo unspecified),14.5
4,Nc1nccnc1C1CN(C(=O)c2ccnnc2)CCO1 (stereo unspecified),9.48
5,NC(=O)C1CCCN(C(=O)c2cccc(OCc3cscn3)c2)C1 (stereo unspecified),-7.98
6,Cn1cccc1C(=O)N1CCCn2nc(CCC(=O)NC3CC3)cc2C1,5.45
7,Cc1cnc(C(=O)N2Cc3ccccc3OC3(CCOCC3)C2)cn1,-1.54
8,CCc1noc(C2CCCCN2C(=O)c2cccs2)n1 (stereo unspecified),6.5
9,CCc1ncc2c(n1)CN(CC(=O)Nc1ccc(Cl)cn1)CC2,1.47
10,O=C([C@H]1C[C@H]2OCC[C@H]2N(C(=O)c2ccncc2)C1)N1CCCC1,4.76
11,Cc1cc(CN2CCN(CC(O)c3ccccc3)CC2)no1 (stereo unspecified),-14.4
12,CC(C)c1nc(C2CCCN(C(=O)c3cccc4c3OCO4)C2)no1 (stereo unspecified),-12
13,COc1cccc2cc(CNCc3ccc(N4CCCC4)nc3)oc12,-5.42
14,Cc1ccc(-c2nc(CN3CCn4c(C)nnc4C3)co2)cc1,-8.03
15,CC1c2ncc(Cn3cncn3)n2CCN1C(=O)c1ccsc1 (stereo unspecified),-0.551
16,CS(=O)(=O)N[C@H]1CCO[C@]2(CCN(CC3CCOCC3)C2)C1,-122
17,CCN1C(=O)CCC12CCCN(Cc1nccs1)CC2 (stereo unspecified),-0.413
18,F[C@@H]1CN(CC2CC2)C[C@@H]1OCc1nc2ncccc2[nH]1,5.52
19,Cc1cc(CN(Cc2cccnc2)CC2CCCO2)on1 (stereo unspecified),-7.03
